The text below walks through data of ChEMBL document CHEMBL4118065, “Design, synthesis and antimycobacterial activity of novel imidazo[1,2-a]pyridine-3-carboxamide derivatives” (Eur J Med Chem, 2017).

In experiment [1] the test system is Mycobacterium tuberculosis. Put plainly: Antimycobacterial activity against isoniazid/rifampicin-resistant Mycobacterium tuberculosis MTB11168 after 7 days by microplate Alamar blue assay. The class given is functional. Conditions: MTB11168, 168 h. The procedure, abridged: (§1)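 MABA against replicating M. tuberculosis. Cells grown to late log phase (70–100 Klett units) in 7H9 broth with 0.2% glycerol, 0.05% Tween 80 and 10% ADC. They were washed in PBS, filtered (8 µm) and frozen. Twofold compound dilutions received 2×10^5 CFU per well at 37 °C. Tween 80 and Alamar blue were added on day 7, then 16–24 h more. Fluorescence read at 530/590 nm. MIC = lowest concentration giving ≥90% fluorescence reduction versus bacterium-only controls.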
Background: The colour change of resazurin is a common sign of viable cells or microbes.

Experiment [2] concerns Mycobacterium tuberculosis. Put plainly: Antimycobacterial activity against isoniazid/rifampicin-resistant Mycobacterium tuberculosis MTB9160 after 7 days by microplate Alamar blue assay. The class given is functional. Particulars: MTB9160, 168 h. The procedure, abridged:
as §1

Values after ≈ are worked out from the molar mass of the structure shown. Bounds are passed on as bounds.

A word on the MIC90: it is the lowest concentration that inhibits either 90% of growth or 90% of the strains tested, depending on the study. Regarding `Cc1ccc2nc(C)c(C(=O)NCCOc3ccc(Br)cc3)n2c1`, the values for the MIC90 in experiment [1] and in experiment [2] were less than 0.041 µM and 0.2 µM (≈ 0.0777 µg/mL), respectively.

As to `Cc1ccc2nc(C)c(C(=O)NCCNc3ccc(C(C)(C)C)cc3)n2c1`, the MIC90 in experiment [1] was 1.37 µM (≈ 0.499 µg/mL); in experiment [2], 0.57 µM (≈ 0.208 µg/mL).

`COc1ccc(NCCNC(=O)c2c(C)nc3ccc(C)cn23)cc1`: the MIC90 in experiment [1] worked out at 1.47 µM (≈ 0.497 µg/mL); in experiment [2], 2.64 µM (≈ 0.893 µg/mL).

With `CO[C@H]1/C=C/O[C@@]2(C)Oc3c(C)c(O)c4c(O)c(c(/C=N/N5CCN(C)CC5)c(O)c4c3C2=O)NC(=O)/C(C)=C\C=C\[C@H](C)[C@H](O)[C@@H](C)[C@@H](O)[C@@H](C)[C@H](OC(C)=O)[C@@H]1C` [RIFAMPIN], the MIC90 in experiment [1] and in experiment [2] was greater than 57 µM each time.

For the compound `NNC(=O)c1ccncc1` [ISONIAZID], the MIC90 in experiment [1] and in experiment [2] was greater than 291 µM throughout.
